SENP6 inh: SENP6 protease inhibitors, primary screen, biochemical, luminescence, uHTS; 1.8% of 330,000 active; inhibition, % at 10 µM; Recombinant SENP6 catalytic domain, aminoluciferin luminescence;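 active = inhibition above about 50% at the single tested dose, limit read from the data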;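 also: plate controls were DMSO wells with enzyme for no effect and DMSO wells lacking enzyme for full effect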
Target sequence (Q9GZR1 628-1112 limits assumed): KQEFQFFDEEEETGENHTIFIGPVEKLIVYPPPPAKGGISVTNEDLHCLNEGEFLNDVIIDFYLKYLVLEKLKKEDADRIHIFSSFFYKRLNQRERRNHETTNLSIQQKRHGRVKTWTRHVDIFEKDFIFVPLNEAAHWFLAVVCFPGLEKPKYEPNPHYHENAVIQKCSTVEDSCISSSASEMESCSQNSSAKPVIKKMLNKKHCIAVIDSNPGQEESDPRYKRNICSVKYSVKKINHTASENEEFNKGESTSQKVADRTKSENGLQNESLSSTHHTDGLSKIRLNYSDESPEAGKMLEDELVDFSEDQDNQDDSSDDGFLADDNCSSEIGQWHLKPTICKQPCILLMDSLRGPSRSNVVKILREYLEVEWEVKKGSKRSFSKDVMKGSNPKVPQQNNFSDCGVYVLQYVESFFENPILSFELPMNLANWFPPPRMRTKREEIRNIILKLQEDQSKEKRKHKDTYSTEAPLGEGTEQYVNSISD
SENP7 inh: SENP7 protease inhibitors, primary screen, biochemical, luminescence, uHTS | Sentrin-specific protease 7 (Homo sapiens), Q9BQF6 | recombinant SENP7, Z-RLRGG-aminoluciferin luminescence, 40 min | inhibition, % at 5 µM | 1.5% of 330,000 active | AID 434973, 2010;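 active = inhibition above about 50% at the single test dose, limit read from the data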;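 also: plate controls were DMSO with enzyme for no effect and no enzyme buffer wells for full effect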
SENP8 block-1: SENP8 protease inhibitors, primary screen, biochemical, luminescence; inhibition, % at 10 µM; 1.2% of 330,000 active; purified SENP8, Z-RLRGG-aminoluciferin cleavage; in the data active = inhibition above about 50%
Platelet DG rel: inhibitors of platelet dense granule secretion, primary screen, cell-based, MLPCN, human platelets; inhibition, %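 (compounds screened at 7.5 µM in platelet-rich plasma)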; human platelet-rich plasma, SFLLRN dense granule ATP release, luminescence; 0.22% of 300,000 active;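 active = mean replicate score, as percent of positive control, at or above 50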
SENP1 FRET inh: human SENP1 catalytic domain inhibitors, primary screen, biochemical, FRET, uHTS; inhibition, % at 10 µM; AID 624204, 2012; recombinant SENP1 catalytic domain, CyPet-SUMO1-YPet FRET cleavage; Sentrin-specific protease 1 (Homo sapiens), Q9P0U3; 0.21% of 360,000 active;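 active = inhibition at least 30% at 10 µM, raw YFP signal under a set limit, fluorescence ratio 0.5 to 1.5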;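 also: 0% = enzyme with DMSO and 100% = no enzyme wells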
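Test system: hSENP1 catalytic domain, recombinant; Amount: 20 pM final SENP1 enzyme; Medium: Tris pH 8 buffer plus EDTA, NaCl, BME, BSA, NP40, catalase; Schedule: 50 min enzyme reaction, room temperature, light-protected; Technique: FRET fluorescence in CFP and YFP emission channels; Controls: no-enzyme wells low, DMSO-plus-enzyme wells high control.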
SENP8 block-2: human SENP8 protease inhibitors, primary screen, biochemical, fluorescence, Nedd8 protein substrate, uHTS | Sentrin-specific protease 8 (Homo sapiens), Q96LD8 | recombinant SENP8 | inhibition, % at 20 µM | 0.64% of 360,000 active | AID 602440, 2012; in the data active = inhibition mostly above about 40%, no sharp cut-off; inactive = mostly below about 27%
* hit, by the source's call; nt = no result given. Rows were chosen to be rich in hits. Some 2.6% of all compounds tested hit in one or more screens of this group.

SMILES	SENP6 inh	SENP7 inh	SENP8 block-1	Platelet DG rel	SENP1 FRET inh	SENP8 block-2
CCCCNC(=S)NNC(=O)c1csc(CC)c1	-7	11	-2	1	1	22
Cc1ccsc1/C=N/Nc1ccc(F)cc1F	50*	9	56*	3	-5	-2
O=C(Nc1ccc2c(c1)OCO2)c1ccc(Cl)nc1	-3	-2	-7	-8	0	12
Cc1noc(/C=C/Nc2ccc(F)cc2F)c1[N+](=O)[O-]	87*	97*	84*	20	-25	7
Cc1ccc(-c2csc(NC(=O)C3=COCCO3)n2)cc1	70*	59*	33	-3	2	-11
COc1cc(NC(=O)CN2C(=O)COc3ccc(S(=O)(=O)N4CCOCC4)cc32)cc(OC)c1	-7	7	3	-10	-2	12
CC(=O)N1CCc2cc(N=NC3=C(O)CC(C)(C)CC3=O)ccc21	6	9	3	2	67*	24
CC1=NN(c2ccccc2)C(=O)/C1=C/c1ccc(Cl)cc1	41	50	27	0	1	41*
Oc1c(Cl)cc(Cl)cc1C=Nc1ccc(N2CCOCC2)cc1	21	-4	3	1	-20	-12
COc1ccc(N=Nc2cc(OC)c(N)cc2OC)cc1	nt	nt	nt	nt	6	42*
Cc1nc(N2CCOCC2)[nH]c(=O)c1[N+](=O)[O-]	12	10	0	-1	1	30
COC1=C(c2ccccc2)C(=O)c2ccccc2C1=O	28	13	3	2	13	92*
O=C(N/N=C/c1sc2ccccc2c1O)c1cccc2ccccc12	nt	nt	nt	-5	-5	-68
CN1C(=O)N(C)c2cccc3cccc1c23	1	7	1	0	-2	11
COC(=O)c1ccc(N2CCN(C)CC2)c(NC(=O)c2ccc(Br)o2)c1	4	-4	-1	43	3	8
COC/C=C/C1=CC2=CC(=O)C(C)(OC(=O)c3cnc4ccccc4n3)C(=O)C2=CN1CC(C)C (stereo not drawn)	20	-4	-4	1	-11	54*
COCC(=O)N1CCC(Oc2ccc(C(=O)N3CCCCCC3)cc2)CC1	4	-7	-3	11	0	-8
O=C1/C(=C/C=C/c2ccco2)SC(=S)N1c1ccc(O)cc1	-53	9	4	8	6	46*
CCCCCCCCC[n+]1cccc2c3ccccc3ccc21	-16	10	-12	87*	-1	-477
CCOC(CNC(=O)C1CCN(S(=O)(=O)c2ccc3nc4c(c(C(=O)O)c3c2)CCCCC4)CC1)OCC	-3	9	7	-4	0	15
CN(C)CCN1CCN(C2CN(C3CCCC3)S(=O)(=O)C2)CC1 (stereo not drawn)	nt	nt	nt	nt	3	9
COc1ccccc1NS(=O)(=O)c1ccc(C(=O)Nc2ncccc2O)cc1	4	-7	2	nt	1	20
CC(=O)c1cccc(NC(=O)CCn2c(=S)oc3ccccc32)c1	5	2	7	1	0	16
COc1ccc(NC(=O)/C(Cl)=C(/Cl)S(=O)Cc2ccccc2)cn1 (stereo not drawn)	-17	-6	-12	57*	4	18
Cc1ccc(NC(=O)c2nsc(Cl)c2Cl)cc1	54*	62*	31	4	0	7
SMILES	SENP6 inh	SENP7 inh	SENP8 block-1	Platelet DG rel	SENP1 FRET inh	SENP8 block-2
C/C(=C\C(=S)Nc1ccccc1)Nc1cccc2ccccc12	83*	41	71*	-3	-1	-385
COc1ccccc1CNC(=O)COC(=O)c1cc2ccccc2o1	-17	10	-3	nt	2	11
Oc1ccc(/C=N/Nc2ccc(Cl)nn2)c(O)c1O	20	4	5	10	5	49*
Cc1cc2ccccc2nc1SCC(=O)N1c2ccccc2CC1C (stereo not drawn)	-4	-2	-2	67*	1	21
COc1ccc(-n2nc(C(=O)NCC(=O)NCCN(C)C)c3ccccc3c2=O)c(OC)c1	15	1	9	-5	3	20
O=C1C(=Cc2cccn2-c2ccc(O)cc2)C(=O)c2ccccc21	6	3	5	1	58	28*
O=C(CC(Nc1ccccc1)C(=O)O)c1ccccc1 (stereo not drawn)	79*	10	54*	8	-13	-32
Cc1nc(C)c(C(=O)OCC(=O)Nc2ccccc2)s1	-4	5	-3	nt	-2	4
OC[C@@H]1CC[C@@H](Cc2ccc(-c3ccccc3)cc2)O1	nt	63*	nt	nt	3	18
CC1(C)Cc2c(sc3nc(NCCN4CCOCC4)n4ncnc4c23)CO1	-14	5	-1	52*	-3	-20
Cc1c(N)cccc1Cl	nt	nt	nt	nt	0	6
O=C(c1ccc(Cl)cc1)C1C2C(=O)N(c3ccccc3)C(=O)C2C2CCCN21 (stereo not drawn)	nt	nt	nt	5	-19	15
CNc1nc(SCC(=O)Nc2ccccc2)nc(N2CCOCC2)n1	-5	1	1	0	0	2
COc1cc(NC(=O)CCCN2C(=O)NC(C)(C)C2=O)cc(OC)c1	-7	4	1	nt	3	5
Cn1c(=O)[nH]c(=O)c2c1nc(N1CCCCCC1)n2CC(N)=O	8	-1	7	70*	1	6
CC1CCCCN1Cc1nc2c(c(=O)n(C)c(=O)n2C)n1CCCc1ccccc1 (stereo not drawn)	-15	6	1	56*	-1	9
NC(=S)NN=Cc1nccc2c(N)cccc12	nt	nt	nt	nt	11	62*
N/C(=N\N=C\c1ccc(O)c(O)c1)c1nonc1N	99*	99*	96*	105*	-11	15
NC1=NC(=Nc2ccc(Br)cc2)c2ccccc21	5	3	3	-2	2	20
CC(=O)Nc1nc(-c2ccc(Cl)cc2)ns1	55*	13	35	14	-11	-7
